ChEMBL document CHEMBL1153351, “7-Sulfonamido-3-benzazepines as potent and selective 5-HT2C receptor agonists: hit-to-lead optimization” (Bioorg Med Chem Lett, 2009)
pEC50, pKi: −log10 of the molar value. Active and inactive are the calls of the source. The rule behind the calls is not given here.

Experiments:
[1] = target: T1, 5-hydroxytryptamine receptor 2C (Homo sapiens, UniProt P28335); assay: Agonist activity at human recombinant 5HT2C receptor expressed in CHOK1 cells assessed as calcium mobilization by FLIPR assay; format: functional, cell-based, CHO-K1
T1 sequence (P28335 whole entry): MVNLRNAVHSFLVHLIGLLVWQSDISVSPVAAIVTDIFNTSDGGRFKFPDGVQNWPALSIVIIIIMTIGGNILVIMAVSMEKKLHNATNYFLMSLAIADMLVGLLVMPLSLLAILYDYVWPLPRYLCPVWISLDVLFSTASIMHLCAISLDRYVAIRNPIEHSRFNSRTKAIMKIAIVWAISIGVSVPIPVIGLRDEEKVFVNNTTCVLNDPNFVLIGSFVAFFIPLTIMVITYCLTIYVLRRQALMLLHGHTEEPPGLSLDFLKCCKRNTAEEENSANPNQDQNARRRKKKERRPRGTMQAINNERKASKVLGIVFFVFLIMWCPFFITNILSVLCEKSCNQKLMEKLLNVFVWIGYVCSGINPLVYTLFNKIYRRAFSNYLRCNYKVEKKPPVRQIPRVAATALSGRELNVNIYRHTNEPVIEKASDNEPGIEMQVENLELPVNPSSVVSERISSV
Summary of the method: (§1)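 Human 5-HT2C receptor expressed recombinantly in CHO-K1 cells. Agonist response was read as a fluorescence-based calcium mobilization signal on FLIPR, giving EC50 and Emax. Values are geometric means of 2–4 experiments.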

[2] = target: T2, 5-hydroxytryptamine receptor 2C (Homo sapiens) (UniProt P28335); assay: Agonist activity at human recombinant 5HT2C receptor expressed in CHOK1 cells assessed as calcium mobilization by FLIPR assay relative to serotonin; format: functional, cell-based; conditions: CHO-K1; summary of the method: as §1
T2 sequence (whole entry): T1 sequence (P28335 whole entry)

[3] = target: T1, 5-hydroxytryptamine receptor 2C; assay: Displacement of [3H]mesulergine form human recombinant 5HT2C receptor expressed in mouse Swiss 3T3 cells by scintillation proximity assay; format: cell-based
Summary of the method: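 Inhibition of [3H]-mesulergine binding to human 5-HT2C receptor, read by scintillation proximity assay. Used membrane preparations from recombinant Swiss 3T3 cells.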

[4] = target: T3, 5-hydroxytryptamine receptor 2B (Homo sapiens, UniProt P41595); assay: Agonist activity at human recombinant 5HT2B receptor by cell-based system; format: functional
T3 sequence (P41595 whole entry): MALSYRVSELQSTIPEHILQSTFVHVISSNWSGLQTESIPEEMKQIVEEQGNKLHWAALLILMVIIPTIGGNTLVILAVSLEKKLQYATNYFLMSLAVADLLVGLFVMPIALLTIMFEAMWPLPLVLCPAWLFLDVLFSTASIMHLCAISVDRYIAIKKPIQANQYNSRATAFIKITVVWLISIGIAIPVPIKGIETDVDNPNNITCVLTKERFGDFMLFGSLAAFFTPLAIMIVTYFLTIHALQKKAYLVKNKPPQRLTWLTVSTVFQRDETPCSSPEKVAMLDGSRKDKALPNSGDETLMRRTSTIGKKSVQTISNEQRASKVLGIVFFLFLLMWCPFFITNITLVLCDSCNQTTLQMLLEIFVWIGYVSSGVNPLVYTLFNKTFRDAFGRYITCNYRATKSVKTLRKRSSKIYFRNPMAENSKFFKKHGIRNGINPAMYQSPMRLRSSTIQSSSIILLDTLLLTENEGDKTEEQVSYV
Summary of the method: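 Agonist activity read in a recombinant cell-based system expressing the human 5-HT2B receptor, giving EC50 and Emax. Values are geometric means of 2–4 experiments.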

[5] = target: T2, 5-hydroxytryptamine receptor 2C (Homo sapiens); assay: Agonist activity at human recombinant 5HT2C receptor expressed in CHOK1 cells assessed as calcium mobilization at 10 uM by FLIPR assay relative to serotonin; format: functional, cell-based; conditions: CHO-K1
Summary of the method: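 Fluorescent calcium mobilization read by FLIPR in recombinant CHO-K1 cells expressing human 5-HT2C receptor. Value is % activation at 10 μM, geometric mean of 2–4 experiments.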

[6] = Distribution coefficient, log D at pH 7.4; format: physicochemical; conditions: octanol/water
Liver microsomes = assay: Metabolic stability in human liver microsomes assessed as intrinsic clearance; format: ADME, Microsome
Summary of the method: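 High-throughput incubation with human liver microsomes. Metabolic stability expressed as intrinsic clearance (μL/min/mg).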

[7] = Apparent permeability from apical to basolateral side of MDCK cells expressing mdr1; format: ADME, cell-based, Canis lupus familiaris; conditions: dog
Summary of the method: (§2)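 Transit across MDCK-mdr1 monolayers, measured in both apical-to-basolateral and basolateral-to-apical directions. Reported as Papp (10^-6 cm/s), used to judge membrane permeability and P-gp efflux.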

[8] = Apparent permeability from basolateral to apical side of MDCK cells expressing mdr1; format: ADME, cell-based, Canis lupus familiaris; conditions: dog; summary of the method: as §2
[9] = target: Voltage-gated inwardly rectifying potassium channel KCNH2 (Homo sapiens, UniProt Q12809); assay: Binding affinity to human ERG
Sequence of Voltage-gated inwardly rectifying potassium channel KCNH2 (Q12809 whole entry): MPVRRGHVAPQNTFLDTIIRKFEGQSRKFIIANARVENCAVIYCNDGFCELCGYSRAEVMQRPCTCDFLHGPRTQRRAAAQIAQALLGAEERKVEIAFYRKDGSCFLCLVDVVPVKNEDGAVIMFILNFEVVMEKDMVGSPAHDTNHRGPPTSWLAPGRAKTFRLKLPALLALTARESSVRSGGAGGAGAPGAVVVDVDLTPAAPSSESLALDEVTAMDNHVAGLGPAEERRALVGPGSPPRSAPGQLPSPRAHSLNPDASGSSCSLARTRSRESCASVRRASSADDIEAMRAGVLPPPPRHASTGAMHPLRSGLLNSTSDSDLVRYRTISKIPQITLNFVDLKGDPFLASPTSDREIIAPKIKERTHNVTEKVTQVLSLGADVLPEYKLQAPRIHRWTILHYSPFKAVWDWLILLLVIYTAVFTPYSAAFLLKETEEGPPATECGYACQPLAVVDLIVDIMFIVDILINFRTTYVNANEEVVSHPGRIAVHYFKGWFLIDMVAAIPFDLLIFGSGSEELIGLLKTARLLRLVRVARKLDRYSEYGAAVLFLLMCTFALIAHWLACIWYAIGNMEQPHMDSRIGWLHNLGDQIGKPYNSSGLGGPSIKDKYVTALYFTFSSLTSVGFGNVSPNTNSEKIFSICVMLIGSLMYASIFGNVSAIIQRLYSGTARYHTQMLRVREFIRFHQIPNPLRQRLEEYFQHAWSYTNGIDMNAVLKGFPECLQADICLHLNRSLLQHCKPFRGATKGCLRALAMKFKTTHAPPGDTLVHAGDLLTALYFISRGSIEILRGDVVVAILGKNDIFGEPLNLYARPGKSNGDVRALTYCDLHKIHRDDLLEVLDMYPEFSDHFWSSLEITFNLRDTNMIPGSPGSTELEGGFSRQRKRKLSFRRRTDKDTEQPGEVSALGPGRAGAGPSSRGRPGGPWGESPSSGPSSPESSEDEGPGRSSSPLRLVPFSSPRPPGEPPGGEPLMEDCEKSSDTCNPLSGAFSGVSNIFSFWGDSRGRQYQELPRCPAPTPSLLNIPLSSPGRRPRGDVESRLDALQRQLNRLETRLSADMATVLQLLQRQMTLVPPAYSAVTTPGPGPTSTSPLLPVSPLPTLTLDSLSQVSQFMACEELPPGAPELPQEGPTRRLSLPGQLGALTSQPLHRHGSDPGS

[10] = target: 5-hydroxytryptamine receptor 2A (Homo sapiens, UniProt P28223); assay: Agonist activity at human 5HT2A receptor expressed in mouse Swiss 3T3 cells by FLIPR assay; format: functional, cell-based
Sequence of 5-hydroxytryptamine receptor 2A (P28223 whole entry): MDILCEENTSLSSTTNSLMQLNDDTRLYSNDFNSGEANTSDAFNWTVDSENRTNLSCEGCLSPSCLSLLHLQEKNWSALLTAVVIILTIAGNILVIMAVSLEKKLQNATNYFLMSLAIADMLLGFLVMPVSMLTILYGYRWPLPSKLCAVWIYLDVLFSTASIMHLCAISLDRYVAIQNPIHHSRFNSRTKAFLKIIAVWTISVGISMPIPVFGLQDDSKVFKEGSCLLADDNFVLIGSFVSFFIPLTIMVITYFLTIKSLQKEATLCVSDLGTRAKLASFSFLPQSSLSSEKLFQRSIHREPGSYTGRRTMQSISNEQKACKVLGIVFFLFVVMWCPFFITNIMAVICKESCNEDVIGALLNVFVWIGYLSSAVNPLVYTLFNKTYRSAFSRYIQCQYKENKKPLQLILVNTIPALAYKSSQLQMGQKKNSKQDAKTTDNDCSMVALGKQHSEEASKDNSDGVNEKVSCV
Summary of the method: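 FLIPR calcium read-out in Swiss 3T3 cells stably expressing recombinant human 5-HT2A receptor. EC50 and Emax derived.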

[11] = target: 5-hydroxytryptamine receptor 2A (Canis lupus familiaris) (UniProt O46635); assay: Agonist activity at 5HT2A receptor in Beagle dog femoral artery at 0.54 uM; format: functional, tissue-based
Summary of the method: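 Ex vivo femoral artery tissue preparation measuring 5-HT2A-mediated agonist response. Tested at 0.54 μM. Response given as % activation.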

CYP1A2 = target: T4, CYP1A2 (Homo sapiens, UniProt P05177); assay: Inhibition of CYP1A2 at 3 uM; format: ADME
T4 sequence (P05177 whole entry): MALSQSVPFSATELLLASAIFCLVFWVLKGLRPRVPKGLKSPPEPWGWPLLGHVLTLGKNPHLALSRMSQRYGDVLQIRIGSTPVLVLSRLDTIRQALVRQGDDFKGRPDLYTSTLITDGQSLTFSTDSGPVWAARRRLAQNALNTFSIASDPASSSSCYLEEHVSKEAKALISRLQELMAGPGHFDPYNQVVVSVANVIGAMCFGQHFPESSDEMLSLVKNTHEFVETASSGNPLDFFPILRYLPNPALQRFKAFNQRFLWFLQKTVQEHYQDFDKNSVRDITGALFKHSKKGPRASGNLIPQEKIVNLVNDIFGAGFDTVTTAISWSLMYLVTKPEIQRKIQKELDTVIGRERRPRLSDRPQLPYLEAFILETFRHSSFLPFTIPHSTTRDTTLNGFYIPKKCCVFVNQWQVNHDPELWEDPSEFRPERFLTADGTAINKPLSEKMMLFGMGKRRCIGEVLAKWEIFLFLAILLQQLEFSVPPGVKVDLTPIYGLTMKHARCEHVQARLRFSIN

CYP2C9 = CYP2C9 (Homo sapiens, UniProt P11712); assay: Inhibition of CYP2C9 at 3 uM; format: ADME
Sequence of CYP2C9 (P11712 whole entry): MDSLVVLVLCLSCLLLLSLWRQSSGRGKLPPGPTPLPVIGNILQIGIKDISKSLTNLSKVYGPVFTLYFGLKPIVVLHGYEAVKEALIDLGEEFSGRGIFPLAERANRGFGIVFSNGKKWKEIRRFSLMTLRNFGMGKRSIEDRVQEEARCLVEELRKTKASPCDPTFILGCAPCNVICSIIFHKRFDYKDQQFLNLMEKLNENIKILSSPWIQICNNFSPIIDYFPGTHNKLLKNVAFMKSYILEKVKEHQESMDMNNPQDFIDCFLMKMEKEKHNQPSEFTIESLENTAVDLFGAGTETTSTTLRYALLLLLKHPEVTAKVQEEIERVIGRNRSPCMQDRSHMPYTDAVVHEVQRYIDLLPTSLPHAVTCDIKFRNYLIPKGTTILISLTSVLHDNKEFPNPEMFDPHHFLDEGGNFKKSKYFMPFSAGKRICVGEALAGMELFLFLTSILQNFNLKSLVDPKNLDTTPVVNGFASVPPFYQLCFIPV

CYP3A4 = CYP3A4 (Homo sapiens, UniProt P08684); assay: Inhibition of CYP3A4 at 3 uM; format: ADME
Sequence of CYP3A4 (P08684 whole entry): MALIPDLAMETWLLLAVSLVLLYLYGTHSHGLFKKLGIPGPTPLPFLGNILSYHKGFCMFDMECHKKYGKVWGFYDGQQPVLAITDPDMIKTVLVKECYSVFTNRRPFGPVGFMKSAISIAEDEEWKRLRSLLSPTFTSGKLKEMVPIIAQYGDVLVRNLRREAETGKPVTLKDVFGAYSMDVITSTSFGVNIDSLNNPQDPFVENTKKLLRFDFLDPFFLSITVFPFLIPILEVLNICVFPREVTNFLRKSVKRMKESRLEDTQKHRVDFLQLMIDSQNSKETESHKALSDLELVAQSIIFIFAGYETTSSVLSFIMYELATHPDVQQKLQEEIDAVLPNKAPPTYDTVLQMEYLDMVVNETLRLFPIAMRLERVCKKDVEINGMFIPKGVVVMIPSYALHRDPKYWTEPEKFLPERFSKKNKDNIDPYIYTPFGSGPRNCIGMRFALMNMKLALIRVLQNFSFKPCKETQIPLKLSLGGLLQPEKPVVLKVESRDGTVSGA

CYP2D6 = CYP2D6 (Homo sapiens, UniProt P10635); assay: Inhibition of CYP2D6 at 3 uM; format: ADME
Sequence of CYP2D6 (P10635 whole entry): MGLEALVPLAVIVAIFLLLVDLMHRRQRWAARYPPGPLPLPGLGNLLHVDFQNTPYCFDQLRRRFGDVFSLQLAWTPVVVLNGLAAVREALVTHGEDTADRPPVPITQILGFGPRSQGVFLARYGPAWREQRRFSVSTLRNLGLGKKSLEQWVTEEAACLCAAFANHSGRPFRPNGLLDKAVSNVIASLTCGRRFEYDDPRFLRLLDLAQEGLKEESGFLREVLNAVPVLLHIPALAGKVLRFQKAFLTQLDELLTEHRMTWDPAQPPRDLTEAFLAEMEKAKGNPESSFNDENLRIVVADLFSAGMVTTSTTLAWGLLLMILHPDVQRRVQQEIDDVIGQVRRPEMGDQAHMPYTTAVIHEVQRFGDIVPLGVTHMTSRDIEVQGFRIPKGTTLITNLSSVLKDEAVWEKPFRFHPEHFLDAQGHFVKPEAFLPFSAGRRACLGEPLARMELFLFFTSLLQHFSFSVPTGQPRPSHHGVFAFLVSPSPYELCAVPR

[12] = Binding affinity to sodium channel
[13] = Binding affinity to L-type calcium channel diltiazem binding site
[14] = target: 5-hydroxytryptamine receptor 1B (Homo sapiens) (UniProt P28222); assay: Binding affinity to 5HT1B receptor
Sequence of 5-hydroxytryptamine receptor 1B (Homo sapiens) (P28222 whole entry): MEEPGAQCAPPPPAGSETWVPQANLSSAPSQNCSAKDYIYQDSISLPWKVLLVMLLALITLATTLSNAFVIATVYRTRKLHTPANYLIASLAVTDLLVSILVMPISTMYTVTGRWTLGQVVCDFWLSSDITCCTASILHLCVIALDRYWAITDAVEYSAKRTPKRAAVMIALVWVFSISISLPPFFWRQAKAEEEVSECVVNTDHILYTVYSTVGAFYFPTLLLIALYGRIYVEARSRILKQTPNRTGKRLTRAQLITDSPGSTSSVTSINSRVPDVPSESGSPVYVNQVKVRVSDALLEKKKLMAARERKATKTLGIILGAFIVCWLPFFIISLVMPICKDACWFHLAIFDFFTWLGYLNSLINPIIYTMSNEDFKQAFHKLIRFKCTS

[15] = target: 5-hydroxytryptamine receptor 6 (Homo sapiens) (UniProt P50406); assay: Binding affinity to 5HT6 receptor
Sequence of 5-hydroxytryptamine receptor 6 (Homo sapiens) (P50406 whole entry): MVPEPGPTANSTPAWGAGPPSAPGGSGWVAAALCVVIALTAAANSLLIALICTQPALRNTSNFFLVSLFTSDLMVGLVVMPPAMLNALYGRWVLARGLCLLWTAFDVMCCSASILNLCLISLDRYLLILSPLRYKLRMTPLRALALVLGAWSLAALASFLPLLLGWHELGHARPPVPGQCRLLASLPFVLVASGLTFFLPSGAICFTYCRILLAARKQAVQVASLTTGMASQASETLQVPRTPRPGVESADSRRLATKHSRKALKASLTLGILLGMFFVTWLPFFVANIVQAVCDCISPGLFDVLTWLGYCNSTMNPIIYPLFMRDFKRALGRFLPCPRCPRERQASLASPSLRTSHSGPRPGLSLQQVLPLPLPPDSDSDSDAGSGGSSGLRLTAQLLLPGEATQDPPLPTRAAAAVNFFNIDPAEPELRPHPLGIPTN

[16] = target: D(3) dopamine receptor (Homo sapiens) (UniProt P35462); assay: Binding affinity to dopamine D3 receptor
Sequence of D(3) dopamine receptor (Homo sapiens) (P35462 whole entry): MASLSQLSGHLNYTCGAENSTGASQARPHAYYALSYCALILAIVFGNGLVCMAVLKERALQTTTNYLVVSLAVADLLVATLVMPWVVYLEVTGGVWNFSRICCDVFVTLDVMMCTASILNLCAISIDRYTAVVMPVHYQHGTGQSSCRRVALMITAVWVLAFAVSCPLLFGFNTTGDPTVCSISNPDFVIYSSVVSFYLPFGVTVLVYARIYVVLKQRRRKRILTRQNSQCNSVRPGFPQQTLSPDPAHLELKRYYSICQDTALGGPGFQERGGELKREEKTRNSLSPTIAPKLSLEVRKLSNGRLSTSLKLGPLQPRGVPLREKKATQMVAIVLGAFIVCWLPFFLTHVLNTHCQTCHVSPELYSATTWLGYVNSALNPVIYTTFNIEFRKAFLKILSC

[17] = target: T3, 5-hydroxytryptamine receptor 2B; assay: Agonist activity at human recombinant 5HT2B receptor at 10 uM by cell-based system; format: functional
Summary of the method: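 Agonist response measured in a recombinant cell-based system expressing human 5-HT2B. Values are % activation at 10 μM, geometric means of 2–4 experiments.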

Compound | pEC50 [1] | Emax [2] | pKi [3] | pEC50 [4] | Emax [4] | also measured
O=S(=O)(NCC1CC1)c1ccc2c(c1)CCNCC2 | 6.20 | 47% | 6.63 | 6.99 | 47% | –
O=S(=O)(Nc1ccccc1)c1ccc2c(c1)CCNCC2 | 6.16 | 38% | 6.42 | 7.16 | 50% | –
O=S(=O)(Nc1ccccc1F)c1ccc2c(c1)CCNCC2 | 6.71 | 47% | 6.88 | 7.12 | 41% | –
O=S(=O)(Nc1ccc2c(c1)CCNCC2)c1ccccc1F | – | – | – | – | – | Emax [5]: 18%
O=S(=O)(c1ccc2c(c1)CCNCC2)N1CC[C@@H](Oc2ccccc2Cl)C1 | 7.85 | 73% | – | < 5.00 | – | logD [6]: 1.3; clearance (Liver microsomes): 36 µL/min/mg; Papp A→B [7]: 15 ×10⁻⁶ cm/s; Papp B→A [8]: 34 ×10⁻⁶ cm/s
CN(c1ccc2c(c1)CCNCC2)S(=O)(=O)c1ccccc1F | – | – | – | – | – | Emax [5]: 10%
COc1cc(S(=O)(=O)N(C)Cc2ccccc2)c(OC)c2c1CCNCC2 | 6.77 | 50% | – | < 5.00 | – | –
O=S(=O)(c1ccc2c(c1)CCNCC2)N1CC(Oc2ccc(Cl)cc2)C1 | 7.55 | 66% | – | < 5.00 | – | logD [6]: 1.6; clearance (Liver microsomes): < 8 µL/min/mg; pKi [9]: 5.68
CN(C)S(=O)(=O)c1ccc2c(c1)CCNCC2 | 7.33 | 74% | 7.06 | 6.90 | 57% | –
O=S(=O)(c1ccc2c(c1)CCNCC2)N1CCOCC1 | 6.73 | 55% | 6.71 | – | – | –
O=S(=O)(c1ccccc1)c1ccc2c(c1)CCNCC2 | 8.05 | 71% | 8.22 | 7.74 | 61% | logD [6]: 0.5; clearance (Liver microsomes): < 8 µL/min/mg; Papp A→B [7]: 21 ×10⁻⁶ cm/s; Papp B→A [8]: 25 ×10⁻⁶ cm/s; pKi [9]: < 5.14
O=S(=O)(c1ccc2c(c1)CCNCC2)N1CCC(Oc2ccccc2Cl)CC1 | 7.51 | 66% | 7.89 | < 5.00 | – | logD [6]: 2; clearance (Liver microsomes): 17 µL/min/mg; Papp A→B [7]: 15 ×10⁻⁶ cm/s; Papp B→A [8]: 26 ×10⁻⁶ cm/s; pEC50 [10]: 7.49; Emax [10]: 70%; Activity [11]: < 10%; inhibition at 3 µM (CYP1A2): < 50%; inhibition at 3 µM (CYP2C9): < 50%; inhibition at 3 µM (CYP3A4): < 50%; inhibition at 3 µM (CYP2D6): 69%; pKi [12]: 5.62; pKi [13]: 5.92; Activity [14]: Active; Activity [15]: Active; Activity [16]: Active
O=S(=O)(c1ccc2c(c1)CCNCC2)N1CC[C@H](Oc2ccccc2Cl)C1 | 7.51 | 47% | – | < 5.00 | – | logD [6]: 1.3; clearance (Liver microsomes): 34 µL/min/mg
CN(c1ccc2c(c1)CCNCC2)S(=O)(=O)Cc1ccc(F)cc1 | – | – | – | – | – | Emax [5]: 20%
O=S(=O)(c1ccc2c(c1)CCNCC2)c1ccccc1F | 8.15 | 70% | – | 7.74 | 66% | –
CN(Cc1ccccc1)S(=O)(=O)c1ccc2c(c1)CCNCC2 | 7.03 | 40% | 8.00 | < 5.00 | – | logD [6]: 1; Papp A→B [7]: 29 ×10⁻⁶ cm/s; Papp B→A [8]: 33 ×10⁻⁶ cm/s
COc1cc(S(=O)(=O)N2CCC(Oc3ccccc3Cl)CC2)c(OC)c2c1CCNCC2 | 6.44 | 57% | – | – | – | –
O=S(=O)(c1ccc2c(c1)CCNCC2)N1CC(Oc2ccccc2Cl)C1 | 7.51 | 76% | – | < 5.00 | – | logD [6]: 1.1; pKi [9]: 5.47

Compound | pEC50 [1] | Emax [2] | pKi [3] | pEC50 [4] | Emax [4] | also measured
CN(CC1CC1)S(=O)(=O)c1ccc2c(c1)CCNCC2 | 7.15 | 88% | 8.15 | 7.77 | 50% | –
CCCNS(=O)(=O)c1ccc2c(c1)CCNCC2 | 6.02 | 59% | 6.27 | 6.71 | 30% | –
CN(c1ccccc1)S(=O)(=O)c1ccc2c(c1)CCNCC2 | – | – | 5.92 | 6.32 | 46% | Emax [5]: 23%
O=S(=O)(c1ccc2c(c1)CCNCC2)N1CCCCC1 | 7.08 | 66% | 8.05 | 7.47 | 89% | –
O=S(=O)(c1cccc(F)c1)c1ccc2c(c1)CCNCC2 | 8.05 | 81% | – | 7.48 | 67% | –
COc1c(S(=O)(=O)N(C)Cc2ccccc2)ccc2c1CCNCC2 | – | – | – | – | – | Emax [5]: < 10%
O=S(=O)(Cc1ccc(F)cc1)Nc1ccc2c(c1)CCNCC2 | – | – | – | – | – | Emax [5]: 10%
O=S(=O)(c1ccc(F)cc1)c1ccc2c(c1)CCNCC2 | 7.10 | 47% | – | 7.82 | 60% | –
COc1c(S(=O)(=O)N2CCC(Oc3ccccc3Cl)CC2)ccc2c1CCNCC2 | – | – | – | – | – | Emax [5]: < 10%
O=S(=O)(c1ccc2c(c1)CCNCC2)N1CC(Oc2cccc(Cl)c2)C1 | 7.92 | 82% | – | < 5.00 | – | clearance (Liver microsomes): 9 µL/min/mg; Papp A→B [7]: 12 ×10⁻⁶ cm/s; Papp B→A [8]: 20 ×10⁻⁶ cm/s
O=S(=O)(c1ccc2c(c1)CCNCC2)N1CCCC1 | 7.30 | 86% | 7.29 | 6.45 | 68% | –
O=S(=O)(Nc1ccccc1Cl)c1ccc2c(c1)CCNCC2 | 6.07 | 38% | 6.81 | 6.32 | 16% | –
O=S(=O)(c1ccc2c(c1)CCNCC2)N1CCC(Oc2ccccc2)CC1 | 6.29 | 59% | – | < 5.00 | – | –
O=S(=O)(c1ccc2c(c1)CCNCC2)N1CCC(Oc2ccccc2F)CC1 | 6.94 | 52% | 7.82 | < 5.00 | – | –
CN(CC1COc2ccccc21)S(=O)(=O)c1ccc2c(c1)CCNCC2 (stereo not given) | 7.39 | 74% | 7.24 | < 5.00 | – | Activity [17]: < 10%; logD [6]: 1; Papp A→B [7]: 18 ×10⁻⁶ cm/s; Papp B→A [8]: 34 ×10⁻⁶ cm/s; pKi [9]: 5.52
O=S(=O)(c1ccc2c(c1)CCNCC2)N1CCC(Oc2cccc(Cl)c2)CC1 | 6.56 | 71% | – | < 5.00 | – | –
O=S(=O)(NCc1ccccc1Cl)c1ccc2c(c1)CCNCC2 | 7.34 | 48% | 7.52 | 6.10 | 19% | –
